Sampled rows, rich in hits. Any-hit rate of the full collection: about 0.7%.
CaV13 ICDI inh: Disruptors of the CACNA1D IQ motif to Ca2+-dependent inactivation inhibitor domain association, primary screening, Förster resonance energy transfer in intact living …. HEK cells, CFP/YFP FRET ICDI-IQ, plate reader, 10 min; percent FRET-ratio fall versus neutral wells. inhibition, % at 12.3 µM. actives 0.098% (n = 340,000);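 active = mean replicate inhibition of at least 30% and at least 1% of replicates passing that level; inconclusive = only one of the two criteria is met; inactive = neither criterion is met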
Glyco luc inh: increase of ERlucT glycosylation luciferase signal, primary screen, N-linked glycosylation inhibitor project, D54 ERlucT cells, luminescence, set 2; D54 ERlucT glycosylation luciferase reporter, 24 h; percent of 100 nM tunicamycin response; reporter increase, % at 12.5 µM; actives 0.23% (n = 360,000); AID 588692, 2011;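 active = mean luciferase reporter signal, scaled so untreated is 0 and the glycosylation-blocking control 100, at or above a set limit in every replicate; inconclusive = mean reaches the limit but not every replicate does; inactive = mean below the limit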;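 also: luciferase carries N-glycosylation sites so blocking glycosylation raises the light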
RAD52 inh: RAD52 DNA annealing inhibitors, primary screen, biochemical, FRET, single point, set 2; DNA repair protein RAD52 homolog (Homo sapiens), P43351; recombinant RAD52 DNA annealing, FRET fluorescence; inhibition, % at 18.7 µM; actives 0.46% (n = 360,000);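 active = every replicate showing at least 50% inhibition; inconclusive = mean inhibition at least 50% but not in every replicate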
FN deposit inh: inhibitors of fibronectin matrix deposition, primary screen, AH1F cells, Alexa488-fibronectin fluorescence, plate reader; AH1F fibroblasts, overnight; inhibition, % at 12.6 µM; actives 0.086% (n = 350,000); AID 743247, 2014;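 active = mean inhibition across replicates of 30% or more, regardless of how many single replicates reach that level; inconclusive = mean under 30% yet at least half of replicates reach 30%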
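Assay system: AH1F fibroblasts assembling fluorescent fibronectin matrix; Amount: 10000 AH1F cells per well; Buffer or medium: DMEM, 2% serum; Probe or stimulus: Alexa488-fibronectin, 24 nM final in well; Doses: single compound dose, delivered by pin transfer; Incubation: 1 h adhesion, overnight exposure; Measured by: fluorescence 485/525 nm; Read-out: fibronectin deposition inhibition.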
RAD54 branch: inhibitors of human RAD54 branch migration, primary screen, biochemical, fluorescence, single point; inhibition, % at 10.4 µM; actives 0.14% (n = 360,000); RAD54 Holliday junction branch migration, FAM/BHQ fluorescence; AID 602329, 2012;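 active = mean normalized replicate activity at least 40 and at least half of replicates scoring 40 or more; inconclusive = only one of the two criteria met; inactive = mean below 40 and under half of replicates reaching 40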;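 also: inhibitors cause a drop in the FAM fluorescence signal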
Target sequence (Q92698 whole entry, looked up): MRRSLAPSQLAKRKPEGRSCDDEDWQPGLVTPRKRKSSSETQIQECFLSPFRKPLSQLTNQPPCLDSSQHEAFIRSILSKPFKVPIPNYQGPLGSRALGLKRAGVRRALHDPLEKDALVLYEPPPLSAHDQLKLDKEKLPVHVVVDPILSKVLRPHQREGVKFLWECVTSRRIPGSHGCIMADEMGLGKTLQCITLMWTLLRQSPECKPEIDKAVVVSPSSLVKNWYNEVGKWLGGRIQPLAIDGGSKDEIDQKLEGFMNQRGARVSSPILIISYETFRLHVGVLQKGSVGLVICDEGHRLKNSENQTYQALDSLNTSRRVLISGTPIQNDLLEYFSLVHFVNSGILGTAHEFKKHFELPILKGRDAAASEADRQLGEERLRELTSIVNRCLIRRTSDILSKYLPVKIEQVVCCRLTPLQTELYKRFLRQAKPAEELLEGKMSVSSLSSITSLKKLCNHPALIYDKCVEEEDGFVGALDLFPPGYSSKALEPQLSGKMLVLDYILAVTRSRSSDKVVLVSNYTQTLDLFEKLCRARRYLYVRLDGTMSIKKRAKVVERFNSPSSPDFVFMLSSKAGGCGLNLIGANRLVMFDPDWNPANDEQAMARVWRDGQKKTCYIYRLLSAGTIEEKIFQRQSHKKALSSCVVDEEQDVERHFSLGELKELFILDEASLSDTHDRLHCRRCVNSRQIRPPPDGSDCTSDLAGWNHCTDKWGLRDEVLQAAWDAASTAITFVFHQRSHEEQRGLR
Each line names hits and unclear results; the compound was inactive in the other large screens; ! = repeats disagree.

C[C@@]12C(=O)Nc3cc(F)c(F)cc3C(=O)N1[C@H]1c3ccccc3OC[C@@H]1[C@@H]2c1ccccc1	Glyco luc inh inconclusive
O=C(NC[C@H]1CC[C@H]2[C@H](CN2C(=O)NC2CCCC2)O1)c1ccc2c(c1)OCO2	none (no result: CaV13 ICDI inh, Glyco luc inh, FN deposit inh, RAD54 branch)
COc1ccc(/C=N/NC(=O)c2sccc2OCc2ccc(F)cc2)cc1OC	Glyco luc inh 38 (no result: RAD52 inh, FN deposit inh)
COc1cccc(NC(=O)Nc2ccc3c(c2)C(=O)N(C)C[C@@H](OC)[C@@H](C)CN(C)[C@H](C)CO3)c1	RAD52 inh 95 (no result: CaV13 ICDI inh, Glyco luc inh)
COc1cccc(NC(=O)Nc2ccc3c(c2)C(=O)N(C)C[C@H](OC)[C@H](C)CN(CC2CC2)[C@@H](C)CO3)c1	none (no result: CaV13 ICDI inh, Glyco luc inh)
C=CCc1c(O)c(CC)cc2c(C)cc(=O)oc12	CaV13 ICDI inh active (no result: RAD54 branch)
Cc1ccc(NC(=O)Nc2ccnc(-c3cccnc3)n2)cc1	CaV13 ICDI inh 43 (no result: RAD54 branch)
Cc1ccccc1S(=O)(=O)N1C[C@H](O)COC[C@@H]2O[C@@H](CC(=O)NCCc3ccccc3)CC[C@H]21	RAD52 inh 58 (no result: CaV13 ICDI inh, Glyco luc inh)
C[C@@H]1CN([C@@H](C)CO)C(=O)c2cccc(NC(=O)c3ccncc3)c2O[C@@H]1CN(C)S(=O)(=O)c1ccccc1	none (no result: CaV13 ICDI inh, Glyco luc inh)
COc1cccc(NC(=O)Nc2ccc3c(c2)C(=O)N(C)C[C@@H](OC)[C@H](C)CN(CC2CC2)[C@@H](C)CO3)c1	RAD52 inh 64 (no result: CaV13 ICDI inh, Glyco luc inh)
COc1cc(NC(C(=O)Nc2cccc(C(C)=O)c2)c2ccccc2)cc(OC)c1OC (stereo not drawn)	Glyco luc inh 27 (no result: RAD52 inh, FN deposit inh, RAD54 branch)
CCC(Sc1nc(N)c(NC(=O)c2ccc(OC)cc2)c(=O)[nH]1)C(=O)O (stereo not drawn)	CaV13 ICDI inh 67
COc1cccc(NC(=O)Nc2ccc3c(c2)C(=O)N(C)C[C@H](OC)[C@H](C)CN(C)[C@H](C)CO3)c1	RAD52 inh 89 (no result: CaV13 ICDI inh, Glyco luc inh)
CSCCC1(C(=O)O)NC(c2ccccc2O)C2C(=O)N(C(C)C)C(=O)C21 (stereo not drawn)	CaV13 ICDI inh 39
Cc1ccccc1S(=O)(=O)N1C[C@@H](O)COC[C@H]2O[C@H](CC(=O)NCCc3ccccc3)CC[C@@H]21	RAD52 inh 72 (no result: CaV13 ICDI inh, Glyco luc inh)
Cc1cc(-n2c(=O)c(C#N)cc3c(=O)n4ccccc4nc32)no1	CaV13 ICDI inh 33 (no result: RAD52 inh, FN deposit inh)
COc1cccc(C(=O)Nc2ccc3c(c2)C(=O)N(C)C[C@@H](OC)[C@@H](C)CN(C)[C@H](C)CO3)c1	none (no result: CaV13 ICDI inh, Glyco luc inh)
C=CCn1c(=N)c(C#N)cc2c(=O)n3ccccc3nc21	CaV13 ICDI inh 33 (no result: RAD52 inh, FN deposit inh, RAD54 branch)
CC(C)NC(=O)N(C)C[C@@H]1OCCCC[C@@H](C)Oc2ccc(NC(=O)Cc3ccccc3)cc2C(=O)N([C@@H](C)CO)C[C@H]1C	none (no result: CaV13 ICDI inh, Glyco luc inh)
O=Cc1ccc(N2N=C(c3ccccc3)CC2c2ccccc2)cc1 (stereo not drawn)	none
O=C(Nc1cccc(F)c1)N1C[C@@H]2N[C@H](C1)C2c1ccc(-c2cccnc2)cc1 (stereo partly drawn)	none (no result: CaV13 ICDI inh, Glyco luc inh, RAD54 branch)
COc1ccc(CN(C)C[C@@H]2Oc3ccc(NC(=O)CCCN(C)C)cc3C(=O)N([C@H](C)CO)C[C@H]2C)cc1	none (no result: CaV13 ICDI inh, Glyco luc inh, FN deposit inh)
O=[N+]([O-])c1ccccc1C=NNC(=S)NN=Cc1ccccc1[N+](=O)[O-]	Glyco luc inh 28 (no result: FN deposit inh)
CCC(=O)Nc1ccc2c(c1)C(=O)N(C)[C@@H]1CC[C@@H](CC(=O)N3CCc4ccccc4C3)O[C@H]1CO2	none (no result: CaV13 ICDI inh, Glyco luc inh, RAD52 inh, RAD54 branch)
N#C/C(=C\c1c(N2CCN(c3ccccc3)CC2)nc2ccccn2c1=O)S(=O)(=O)c1ccccc1	none
Cc1ccccc1-n1c(=O)c(C#N)cc2c(=O)n3ccccc3nc21	none (no result: RAD52 inh)
COc1ccc(C2CC(c3ccccc3)=NN2c2ccc(S(N)(=O)=O)cc2)cc1 (stereo not drawn)	none (no result: RAD54 branch)
COc1ccc(NC(=O)N(C)C[C@@H]2OCCCC[C@@H](C)Oc3ccc(NC(=O)Nc4cccc5ccccc45)cc3C(=O)N([C@@H](C)CO)C[C@@H]2C)cc1	none (no result: CaV13 ICDI inh, Glyco luc inh, RAD52 inh, FN deposit inh)
OCCCN=c1cc(-c2ccccc2)oc2ccc(Cl)cc12	Glyco luc inh 58 (no result: CaV13 ICDI inh, RAD52 inh, FN deposit inh, RAD54 branch)
Cc1ccccc1-c1ccc(C2[C@@H]3CN(C(=O)Nc4ccc(F)cc4)C[C@H]2N3)cc1 (stereo partly drawn)	none (no result: CaV13 ICDI inh, Glyco luc inh, RAD52 inh, RAD54 branch)
COc1cccc(NC(C(=O)Nc2cccc(C(C)=O)c2)c2ccccc2)c1 (stereo not drawn)	none (no result: RAD52 inh)
Nc1cccc2nc3ccccc3cc12	Glyco luc inh inconclusive, RAD54 branch 106 (no result: CaV13 ICDI inh, RAD52 inh)
O=C(O)c1ccc(N2N=C(c3ccccc3)CC2c2ccccc2)cc1 (stereo not drawn)	CaV13 ICDI inh 115
COc1ccc(-c2n[nH]c3c2CN(C(=O)c2ccc(OC)c(OC)c2)CC3)cc1	Glyco luc inh 39
COc1ccc2c3c([nH]c2c1)[C@H](CO)N(C(=O)Nc1ccccc1F)CC31CCN(C(=O)C2CC2)CC1	none (no result: CaV13 ICDI inh, Glyco luc inh, FN deposit inh, RAD54 branch)
CCCCCCC(=O)N(O)C1CC(=O)N(Cc2ccccc2)C1=O (stereo not drawn)	Glyco luc inh 49 (no result: RAD52 inh)
c1ccc(CN2CCC(Nc3nc(-c4cccnc4)nc4ccccc34)CC2)cc1	Glyco luc inh 40
Cc1nc(-c2ccccc2)sc1-c1nc(-c2ccncc2)ncc1S(=O)(=O)c1ccccc1	Glyco luc inh 57 (no result: CaV13 ICDI inh, RAD52 inh, FN deposit inh)
C[C@H](NC(=O)c1nc[nH]c1C(=O)N[C@@H](Cc1ccccc1)C(=O)OCc1ccccc1)C(=O)OCc1ccccc1	none
COc1ccc2c(c1)OC[C@H]1[C@H]2N2C(=O)c3cc(OC)c(OC)cc3NC(=O)[C@@]2(C)[C@H]1c1ccccc1	Glyco luc inh 47
CNC(=O)C[C@H]1CC[C@H]2[C@@H](COC[C@@H](O)CN2C(=O)c2ccc3c(c2)OCO3)O1	none (no result: CaV13 ICDI inh, Glyco luc inh)
CCN(CC)Cc1c(O)c(Cl)cc2c(C)c(C)c(=O)oc12	none (no result: CaV13 ICDI inh, RAD52 inh)
CC(C)NC(=O)N(C)C[C@@H]1OCCCC[C@@H](C)Oc2ccc(N(C)C)cc2C(=O)N([C@@H](C)CO)C[C@@H]1C	none (no result: CaV13 ICDI inh, Glyco luc inh)
COc1cc2c(C#N)c(N3CCc4ccccc4C3)nc(N)c2c(N)n1	Glyco luc inh 26 (no result: RAD52 inh, FN deposit inh)
C[C@H](CO)N1C[C@H](C)[C@H](CN(C)C(=O)Nc2ccc3c(c2)OCO3)OCCCC[C@H](C)Oc2ccc(NC(=O)c3ccccc3)cc2C1=O	none (no result: CaV13 ICDI inh, Glyco luc inh, FN deposit inh)
COc1ccc(S(=O)(=O)Cc2ccc(C(=O)N3CCN(Cc4ccccc4)CC3)o2)cc1	CaV13 ICDI inh 58
CC(C)c1cn(CC[C@H]2CC[C@@H](NC(=O)C3CCCCC3)[C@H](CO)O2)nn1	none (no result: CaV13 ICDI inh, Glyco luc inh)

Bioassay records as filed in PubChem.
